From ChEMBL document CHEMBL1140290, “Synthesis and evaluation of (17alpha,20Z)-21-(4-substituted-phenyl)-19-norpregna-1,3,5(10),20-tetraene-3,17beta-diols as ligands for the estrogen receptor-alpha hormone binding domain: comparison with 20E-isomers” (J Med Chem, 2005)

Assays:
[1] = molecular target: T1, Estrogen receptor (Homo sapiens) (UniProt P03372); experiment: Relative binding affinity of E isomers to human ERalpha-HBD at 4C compared to [3H]-estradiol
T1 sequence (whole entry): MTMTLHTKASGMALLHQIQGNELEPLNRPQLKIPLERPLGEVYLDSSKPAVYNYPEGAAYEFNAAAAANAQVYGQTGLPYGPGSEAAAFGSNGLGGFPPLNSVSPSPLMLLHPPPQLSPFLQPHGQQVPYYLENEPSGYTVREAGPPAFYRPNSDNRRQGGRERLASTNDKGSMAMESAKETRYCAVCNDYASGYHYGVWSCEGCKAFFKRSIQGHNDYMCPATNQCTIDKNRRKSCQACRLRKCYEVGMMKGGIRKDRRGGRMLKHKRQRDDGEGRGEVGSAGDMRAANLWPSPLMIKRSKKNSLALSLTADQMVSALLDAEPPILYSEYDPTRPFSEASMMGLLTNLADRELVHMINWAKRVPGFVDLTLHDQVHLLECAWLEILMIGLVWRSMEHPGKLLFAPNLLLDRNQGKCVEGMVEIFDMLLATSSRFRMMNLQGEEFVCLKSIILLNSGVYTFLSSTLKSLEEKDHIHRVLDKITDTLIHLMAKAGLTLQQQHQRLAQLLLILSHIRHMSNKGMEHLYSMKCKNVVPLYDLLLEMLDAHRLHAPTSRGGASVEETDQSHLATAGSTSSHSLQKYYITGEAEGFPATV

[2] = molecular target: T1, Estrogen receptor (Homo sapiens); experiment: Relative binding affinity of Z isomers to human ERalpha-HBD at 4C compared to [3H]estradiol
How it was run: (§1)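 ERα-HBD (33 kDa) expressed in BL21 cells, induced with 0.6 mM IPTG for 3 h at room temperature. Lysed by sonication in Tris/NaCl/EDTA/DTT/1 M urea buffer, pH 7.4, clarified at 30000g, and diluted to 50 nM ER. […] Bound and free separated with dextran-coated charcoal. RBA = 100×[E]/[C], from 50% inhibition on a best-fit curve.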

[3] = molecular target: T1, Estrogen receptor (Homo sapiens); experiment: Relative binding affinity of E isomers to human ERalpha-HBD at 25 degree C compared to [3H]estradiol
[4] = molecular target: T1, Estrogen receptor (Homo sapiens); experiment: Relative binding affinity of Z isomers to human ERalpha-HBD at 25 degree C compared to [3H]estradiol; how it was run: as §1
[5] = molecular target: T2, Estrogen receptor (Rattus norvegicus) (UniProt P06211+Q62986); experiment: Effective dose of E-isomer in rat uterotrophic growth assay compared to 10 nmol estradiol; format: functional
[6] = molecular target: T2, Estrogen receptor (Rattus norvegicus); experiment: Effective dose of Z-isomer in rat uterotrophic growth assay compared to 10 nmol estradiol; format: functional

| SMILES | RBA [1] | RBA [2] | RBA [3] | RBA [4] | ED50 [5] | ED50 [6] |
| --- | --- | --- | --- | --- | --- | --- |
| CC(=O)c1ccc(/C=C\[C@]2(O)CC[C@H]3[C@@H]4CCc5cc(O)ccc5[C@H]4CC[C@@]32C)cc1 | 53% | 22% | 60% | 29% | – | – |
| C[C@]12CC[C@@H]3c4ccc(O)cc4CC[C@H]3[C@@H]1CC[C@@]2(O)/C=C\c1ccc(C(F)(F)F)cc1 | 5% | 5% | 8% | 9% | 10.6 nmol | 1.1 nmol |
| C[C@]12CC[C@@H]3c4ccc(O)cc4CC[C@H]3[C@@H]1CC[C@@]2(O)/C=C\c1ccc(N)cc1 | – | 22% | – | 26% | – | – |
| C[C@]12CC[C@@H]3c4ccc(O)cc4CC[C@H]3[C@@H]1CC[C@@]2(O)/C=C\c1ccccc1 | 16% | 57% | 9% | 66% | – | – |
| COc1ccc(/C=C\[C@]2(O)CC[C@H]3[C@@H]4CCc5cc(O)ccc5[C@H]4CC[C@@]32C)cc1 | 36% | 20% | 32% | 39% | – | – |
| Cc1ccc(/C=C\[C@]2(O)CC[C@H]3[C@@H]4CCc5cc(O)ccc5[C@H]4CC[C@@]32C)cc1 | 10% | 10% | 18% | 9% | 5.5 nmol | 4.2 nmol |
| C[C@]12CC[C@@H]3c4ccc(O)cc4CC[C@H]3[C@@H]1CC[C@@]2(O)/C=C\c1ccc(F)cc1 | 24% | 43% | 22% | 44% | 72 nmol | 2.3 nmol |
| C[C@]12CC[C@@H]3c4ccc(O)cc4CC[C@H]3[C@@H]1CC[C@@]2(O)/C=C\c1ccc(C#N)cc1 | 9% | 20% | 27% | 12% | – | – |
| C[C@]12CC[C@@H]3c4ccc(O)cc4CC[C@H]3[C@@H]1CC[C@@]2(O)/C=C\c1ccc(O)cc1 | 21% | 12% | 25% | 25% | – | – |
